This note sets out measurements from ChEMBL document CHEMBL4613267, “Novel Potent Muscarinic Receptor Antagonists: Investigation on the Nature of Lipophilic Substituents in the 5- and/or 6-Positions of the 1,4-Dioxane Nucleus” (J Med Chem, 2020).

pKi: −log10 of the molar value. Activity calls are given as the source filed them. The calls are words filed in the database; no cut-off is given here.

Assay [1] concerns the target T1, Muscarinic acetylcholine receptor (Mus musculus) (UniProt Q920H4+Q9ERZ4+P12657+P32211+Q9ERZ3). Briefly: Activity at muscarinic receptor in BALB/c mouse MSC assessed as reduction in cell viability at 10^-4M incubated for 24 hrs by Cell-titer 96 aqueous one solution reagent based assay. In kind it is […]. A digest of the protocol:
(§1)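 Bone-marrow MSCs from mouse, cultured for 2 weeks, then seeded at 5,000 cells/well in DMEM with 10% heat-inactivated FCS. Exposed to compound at 10–4 to 10–10 M for 24 h, with vehicle (DMSO) and untreated controls. Viability read by MTS reagent (2 h, 5% CO2) as absorbance at 490 nm. Mean ± SEM of four independent experiments.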

In assay [2] the target is T1, Muscarinic acetylcholine receptor (Mus musculus). The conditions noted are these: BALB/c, 10^-10M.
For assay [3] the target is unchanged. Put plainly: Activity at muscarinic receptor in BALB/c mouse MSC assessed as increase in cell viability at 10^-10M incubated for 24 hrs by Cell-titer 96 aqueous one solution reagent based assay. In kind it is […]. In short, it runs like this: as §1
Assay [4] has the same target. Briefly: Antagonist activity at muscarinic receptor in BALB/c mouse MSC assessed as inhibition of carbachol-induced increase in cell viability at 10^-4 to 10^-10M incubated for 24 hrs by Cell-titer 96 aqueous one solution reagent based assay. In kind it is […]. A digest of the protocol:
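Mouse bone-marrow MSCs kept as adherent cultures, with medium changes, for 2 weeks, then plated at 5,000 cells/well in DMEM with 10% HIFCS. Antagonist (10–4 to 10–10 M) given for 1 h, medium replaced, then carbachol 10–10 M for 24 h. Viability read by MTS, 2 h incubation, absorbance 490 nm. Controls were vehicle (DMSO) and untreated cells. Four independent experiments, mean ± SEM.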

Assay [5] has as its target T2, Muscarinic acetylcholine receptor M5 (Homo sapiens, UniProt P08912).
T2 sequence (P08912 whole entry): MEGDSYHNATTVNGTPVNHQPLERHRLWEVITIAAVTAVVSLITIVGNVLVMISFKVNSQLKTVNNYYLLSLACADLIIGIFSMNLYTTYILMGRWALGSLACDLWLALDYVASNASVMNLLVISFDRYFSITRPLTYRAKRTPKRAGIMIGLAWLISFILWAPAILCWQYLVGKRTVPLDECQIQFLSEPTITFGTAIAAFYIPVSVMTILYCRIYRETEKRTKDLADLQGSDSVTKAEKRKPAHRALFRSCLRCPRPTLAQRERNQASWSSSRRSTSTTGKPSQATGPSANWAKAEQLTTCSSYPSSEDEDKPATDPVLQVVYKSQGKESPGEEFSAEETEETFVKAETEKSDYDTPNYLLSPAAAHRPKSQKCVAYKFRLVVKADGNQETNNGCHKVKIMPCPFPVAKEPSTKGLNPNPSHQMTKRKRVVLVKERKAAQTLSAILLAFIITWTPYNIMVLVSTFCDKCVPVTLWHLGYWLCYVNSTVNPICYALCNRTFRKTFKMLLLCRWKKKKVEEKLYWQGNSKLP
Put plainly: Displacement of [3H]NMS from human recombinant muscarinic receptor M5 expressed in CHO-K1 cell membranes incubated for 2 hrs by scintillation counting method. In short, it runs like this:
(§2)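 CHO-K1 membranes stably expressing hM4 or hM5, at about 25–70 μg/mL protein, in 25 mM sodium phosphate with 5 mM MgCl2, pH 7.4. Competition with 0.2 nM [3H]NMS for 2 h at r.t.; nonspecific binding defined with 10 μM atropine. Filtration, then scintillation counting. IC50 from four-parameter logistic fit, converted to Ki. Mean ± S.E.M. of ≥3 experiments, each in duplicate.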
(In general: Displacement assays read how much labelled ligand stays bound in the presence of the test substance.)

Assay [6] has as its target T3, Muscarinic acetylcholine receptor M4 (Homo sapiens, UniProt P08173).
T3 sequence (P08173 whole entry): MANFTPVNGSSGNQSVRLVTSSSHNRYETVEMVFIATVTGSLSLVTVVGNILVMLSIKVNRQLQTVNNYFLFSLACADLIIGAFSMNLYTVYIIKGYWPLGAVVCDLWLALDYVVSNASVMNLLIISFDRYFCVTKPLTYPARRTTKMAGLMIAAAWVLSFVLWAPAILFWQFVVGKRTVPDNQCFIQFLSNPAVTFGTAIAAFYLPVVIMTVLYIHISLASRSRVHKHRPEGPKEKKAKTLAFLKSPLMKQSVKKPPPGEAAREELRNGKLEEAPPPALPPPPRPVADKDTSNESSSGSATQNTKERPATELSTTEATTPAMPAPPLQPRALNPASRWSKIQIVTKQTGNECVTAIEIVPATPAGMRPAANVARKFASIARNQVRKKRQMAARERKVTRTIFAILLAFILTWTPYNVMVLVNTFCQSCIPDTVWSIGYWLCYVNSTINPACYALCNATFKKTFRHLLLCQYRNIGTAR
Put plainly: Displacement of [3H]NMS from human recombinant muscarinic receptor M4 expressed in CHO-K1 cell membranes incubated for 2 hrs by scintillation counting method. In short, it runs like this:
as §2

The target of assay [7] is T4, Muscarinic acetylcholine receptor M1 (Homo sapiens, UniProt P11229).
T4 sequence (P11229 whole entry): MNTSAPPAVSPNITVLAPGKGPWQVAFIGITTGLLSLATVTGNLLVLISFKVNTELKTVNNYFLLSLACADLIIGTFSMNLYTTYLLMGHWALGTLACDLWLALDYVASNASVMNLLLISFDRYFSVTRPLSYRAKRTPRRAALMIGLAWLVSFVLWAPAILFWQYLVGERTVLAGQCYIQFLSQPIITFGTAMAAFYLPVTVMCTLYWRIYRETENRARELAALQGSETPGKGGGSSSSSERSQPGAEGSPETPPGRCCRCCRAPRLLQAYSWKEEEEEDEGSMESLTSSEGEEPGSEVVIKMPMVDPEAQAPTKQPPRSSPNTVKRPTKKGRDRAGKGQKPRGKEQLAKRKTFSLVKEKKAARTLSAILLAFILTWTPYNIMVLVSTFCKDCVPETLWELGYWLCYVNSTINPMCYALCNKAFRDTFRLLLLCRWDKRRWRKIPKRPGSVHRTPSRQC
Briefly: Displacement of [3H]NMS from human recombinant muscarinic receptor M1 expressed in CHO-K1 cell membranes incubated for 2 hrs by scintillation counting method. In short, it runs like this: (§3)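 Membranes from CHO-K1 cells stably expressing each human subtype, homogenised in 25 mM sodium phosphate, 5 mM MgCl2, pH 7.4. About 25–70 μg/mL protein incubated with 0.2 nM [3H]NMS and test compound for 2 h at r.t. Nonspecific binding defined with 10 μM atropine. Filtration, then counting. Four-parameter logistic fit gave IC50, converted to Ki. Mean ± S.E.M. of ≥3 experiments in duplicate.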

Assay [8] deals with Muscarinic acetylcholine receptor M3 (Homo sapiens, UniProt P20309). Put plainly: Displacement of [3H]NMS from human recombinant muscarinic receptor M3 expressed in CHO-K1 cell membranes incubated for 2 hrs by scintillation counting method. In short, it runs like this: as §3
For assay [9], the target named is T5, Muscarinic acetylcholine receptor M2 (Homo sapiens, UniProt P08172).
T5 sequence (P08172 whole entry): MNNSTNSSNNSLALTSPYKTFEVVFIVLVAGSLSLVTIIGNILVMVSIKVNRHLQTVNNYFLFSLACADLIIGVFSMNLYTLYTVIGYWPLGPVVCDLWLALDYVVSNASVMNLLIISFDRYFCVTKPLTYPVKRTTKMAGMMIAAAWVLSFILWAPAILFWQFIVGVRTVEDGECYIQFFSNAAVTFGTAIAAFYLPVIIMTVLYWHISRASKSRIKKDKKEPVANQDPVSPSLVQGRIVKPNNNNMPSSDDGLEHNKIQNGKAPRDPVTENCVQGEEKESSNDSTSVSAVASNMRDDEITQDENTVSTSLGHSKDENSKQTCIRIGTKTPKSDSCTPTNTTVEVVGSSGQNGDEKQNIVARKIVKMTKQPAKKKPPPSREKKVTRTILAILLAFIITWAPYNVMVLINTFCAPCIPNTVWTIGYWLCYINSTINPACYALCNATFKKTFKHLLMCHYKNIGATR
Put plainly: Displacement of [3H]NMS from human recombinant muscarinic receptor M2 expressed in CHO-K1 cell membranes incubated for 2 hrs by scintillation counting method. A digest of the protocol: as §3

Chain of Muscarinic acetylcholine receptor M3 (P20309 whole entry): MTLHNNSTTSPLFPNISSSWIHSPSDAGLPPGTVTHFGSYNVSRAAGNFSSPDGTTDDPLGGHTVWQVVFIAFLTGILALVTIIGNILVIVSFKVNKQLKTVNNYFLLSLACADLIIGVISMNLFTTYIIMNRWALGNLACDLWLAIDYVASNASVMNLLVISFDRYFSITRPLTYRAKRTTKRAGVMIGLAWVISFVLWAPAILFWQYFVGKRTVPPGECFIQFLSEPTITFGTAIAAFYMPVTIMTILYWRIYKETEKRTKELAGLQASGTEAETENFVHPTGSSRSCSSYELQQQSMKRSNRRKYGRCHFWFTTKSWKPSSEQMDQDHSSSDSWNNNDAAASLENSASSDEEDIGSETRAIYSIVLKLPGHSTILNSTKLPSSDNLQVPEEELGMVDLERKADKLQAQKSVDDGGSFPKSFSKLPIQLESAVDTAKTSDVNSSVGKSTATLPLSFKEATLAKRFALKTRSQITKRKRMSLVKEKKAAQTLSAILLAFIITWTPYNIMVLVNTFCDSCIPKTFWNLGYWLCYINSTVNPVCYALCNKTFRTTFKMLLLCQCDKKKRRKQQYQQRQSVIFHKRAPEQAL

For the compound `CN1[C@@H]2CC[C@H]1C[C@@H](OC(=O)C(CO)c1ccccc1)C2` (stereo partly specified), the outcome in [1] and in assay [3] was Active. Further, the inhibition entry in assay [2] was “Active”.
Consider `C[N+](C)(C)C[C@@H]1COC[C@](c2ccccc2)(C2CCCCC2)O1` (relative stereo), for which the result in assay [1] and in [3] was Active. Further, the inhibition entry in assay [4] is “Active”.
The term pKi denotes −log10 of the Ki, conventionally taken in molar units. Take `O=C(O[C@H]1C[C@H]2CC[C@@H](C1)[N+]21CCCC1)C(O)(c1ccccc1)c1ccccc1` [TROSPIUM CHLORIDE]: the pKi is 8.22 in assay [5]; 8.84 in [6]; 8.46 in [7]; 8.99 in assay [8]; 8.94 in assay [9].
